Experimental data reported in paper PMC5207485 (Bioorganic & medicinal chemistry, 2016).
Read-outs that look alike come from different tables or passages of the source.

What was measured:
[1] = PET scan of [18F]ALS-I-41 in a cynomolgus macaque, IV bolus; format: in vivo, cynomolgus macaque (Macaca fascicularis)
Summary of the method: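 Single male cynomolgus macaque (8.1 kg), Telazol 3 mg/kg IM, then intubated and ventilated on 1–2% isoflurane in oxygen with continuous vital monitoring. 5 mCi of the [18F]tracer given IV, then brain PET for 2 h, co-registered to the animal's MRI. Summed frames at 9–26 min and 90–120 min post-injection were used to assess distribution.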

[2] = PET imaging of [18F]ALS-I-41 in Sprague-Dawley rats; format: in vivo; conditions: rat PET
Summary of the method: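 Female Sprague-Dawley rats (200–330 g), isoflurane induction 4–5% and maintenance 1–2% in oxygen, vitals and temperature monitored. [18F]tracer was given IM at 340–390 μCi in 100 μl above the knee, with scanning from 15 min post-injection, or as a 30 min tail-vein infusion of 250–310 μCi in 10% ethanol/saline by syringe pump. 2 h PET with Co-57 attenuation correction; time-activity curves for whole brain, arm muscle and skull.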

[3] = titi monkey models; cited from earlier work
[4] = Plasma concentration of ALS-I-41 after IN or IM administration; format: in vivo, rhesus macaque; conditions: for Time Plasma Max: male rhesus
[5] = CSF concentration of ALS-I-41 after IN or IM administration; format: in vivo, rhesus macaque; conditions: for Time Max: macaque CSF; for Ave Max in CSF / Time CSF Max: male rhesus
Summary of the method: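 Four male rhesus macaques (5 yr, 9–13 kg) under IM Telazol (4–5 mg/kg) with IV propofol drip (10 mg/kg/hr). Test compound in propylene glycol, given IN by face-mask pediatric nebulizer over 8 min (dose from nebulizer residue) or IM 6.15 mg into the inner thigh. Lumbar CSF was analysed unprocessed by LC-MS/MS in duplicate (C18, 70:30:0.1 water/methanol/formic acid). Detection limit ~1 pg/ml; blood-contaminated samples excluded.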

human OXTR = conditions: displacing [^3H]OT at a concentration of 2 nM; cited from earlier work
[6] = rhesus macaque, intravenous dose; cited from earlier work
[7] = CSF OT levels after IV and IN nasal spray OT, maximum 5 IU/kg; format: in vivo; conditions: macaque, maximum of 5 IU/kg OT, same calculation from data of ref 38
[8] = macaque, IN nasal spray, maximum of 5 IU/kg OT; cited from earlier work
[9] = IN 24 IU OT, 75 minutes post administration, baseline 20 pg/ml; cited from earlier work
[10] = aerosolized IN high dose, ave dose 7690 μg
[11] = aerosolized IN low dose, ave dose 202 μg
[12] = rhesus, IN 7.5 mg target dose vs low dose

For `CS(=O)(=O)N1CCC(Oc2ccc(CC(=O)N3CCC(N4C(=O)CCc5ccccc54)CC3)c(OCC[18F])c2)CC1` [[^18F]ALS-I-41], the “time at which distribution of the tracer throughout the entire brain peaked” value ([1]; cynomolgus macaque, 5 mCi IV bolus) was 15 to 30 min, the “brain uptake versus neck muscle tissue (TAC)” value ([1]; cynomolgus macaque, 5 mCi IV, 2 hour scan) was “only a fraction of the dose reaches the brain” and the “tracer remaining in the thalamic region at the end of the scan” value ([1]; cynomolgus macaque, 2 hour scan) was “very little remained”. For the same molecule, the bone uptake ([1]; monkey model (macaque PET scan)) was “no significant bone uptake detected”, the “metabolism suggested by rapid uptake in the bone” value [2] was “rapidly metabolized on first pass” and the brain penetration [3] was “no significant brain penetration”.
With `CS(=O)(=O)N1CCC(Oc2ccc(CC(=O)N3CCC(N4C(=O)CCc5ccccc54)CC3)c(OCCF)c2)CC1` [ALS-I-41] the “Time Plasma Max” value ([4]; IM, dose 6150 μg) was 60 m, the “Time Plasma Max” value [4, 10] was 15 m and the “Time Plasma Max” value [4, 11] was 5 m. The “increase in plasma concentrations, high dose IN in comparison to low dose IN” value [4, 12] was 150 fold, the “Time Max” value ([5]; IM 6.15 mg) was 120 m and the “Time Max” value ([5]; IN 7.69 mg) was 60 m. The “time retained within the brain” value ([5]; macaque, after IN or IM administration) was “over 2 hours”, the “Ave Max in CSF” value ([5]; IM, dose 6150 μg) was 478 pg/mL and the “Time CSF Max” value ([5]; IM, dose 6150 μg) was 120 m. The “Ave Max in CSF” value [5, 10] was 97.2 pg/mL, the “Time CSF Max” value [5, 10] was 60 m and the “Ave Max in CSF” value [5, 11] was 7.36 pg/mL. The “Time CSF Max” value [5, 11] was 120 m, the brain penetration ([5]; rhesus macaque, via CSF extraction and PET imaging) was “mild brain penetrant” and the “increase in CSF concentration, high dose IN in comparison to low dose IN” value [5, 12] was 14 fold. For the same molecule, the Ki (human OXTR) was 16 nM.
In the case of `Cc1ccccc1N1CCN(S(=O)(=O)CC23CCC(CC2NC(=O)C(N)CCS(C)(=O)=O)C3(C)C)CC1` [L-368,899], the “time remaining in the CSF post injection” value [6] is listed as “over 250 minutes”.
For oxytocin [OT], the “maximum reported CSF OT increase” value [7] is listed as about 22 pM, the “change of CSF OT” value [8] is listed as “no significant change” and the “OT levels in human CSF post administration” value [9] is listed as 30 pg/mL.
